Experimental data as given in ChEMBL document CHEMBL2146360, “Selection, synthesis, and anti-inflammatory evaluation of the arylidene malonate derivatives as TLR4 signaling inhibitors” (Bioorg Med Chem, 2012).
The source made the active and inactive calls. The calls are words filed in the database; no cut-off is given here.

Experiments:
Type in all cases: cell-based
Toll-like receptor 4 [1] = target: T1, Toll-like receptor 4 (Mus musculus, UniProt Q9QUK6); assay: Inhibition of TLR4 in LPS-stimulated mouse RAW264.7 cells assessed as reduction of NO production after 24 hrs
T1 sequence (Q9QUK6 whole entry): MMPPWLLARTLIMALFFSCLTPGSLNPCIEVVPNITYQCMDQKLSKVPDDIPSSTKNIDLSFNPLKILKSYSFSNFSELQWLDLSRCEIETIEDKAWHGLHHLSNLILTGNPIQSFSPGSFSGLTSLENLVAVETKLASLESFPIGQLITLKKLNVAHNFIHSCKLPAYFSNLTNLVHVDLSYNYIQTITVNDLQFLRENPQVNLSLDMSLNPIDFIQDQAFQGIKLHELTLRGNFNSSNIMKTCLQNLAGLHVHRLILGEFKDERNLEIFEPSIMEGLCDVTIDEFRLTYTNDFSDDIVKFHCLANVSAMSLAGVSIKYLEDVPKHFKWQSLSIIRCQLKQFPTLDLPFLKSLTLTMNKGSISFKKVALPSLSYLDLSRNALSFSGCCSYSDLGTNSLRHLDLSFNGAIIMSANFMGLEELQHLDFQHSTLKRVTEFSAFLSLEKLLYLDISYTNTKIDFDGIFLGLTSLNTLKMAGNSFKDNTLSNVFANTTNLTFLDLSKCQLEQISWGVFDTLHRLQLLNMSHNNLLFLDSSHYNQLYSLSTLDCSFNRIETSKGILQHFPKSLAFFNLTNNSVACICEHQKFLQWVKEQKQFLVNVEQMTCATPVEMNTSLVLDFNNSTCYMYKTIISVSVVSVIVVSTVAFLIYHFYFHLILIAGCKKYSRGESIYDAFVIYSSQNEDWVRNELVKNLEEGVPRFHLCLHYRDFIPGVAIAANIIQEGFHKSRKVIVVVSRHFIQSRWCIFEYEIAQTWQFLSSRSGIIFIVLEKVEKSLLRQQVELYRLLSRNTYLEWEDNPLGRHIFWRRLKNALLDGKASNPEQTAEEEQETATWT
How it was run: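 RAW 264.7 cells at 7.5×10^4/well were incubated 24 h, moved to fresh RPMI 1640, treated with vehicle or compound, and stimulated with LPS 20 ng/mL for 24 h. Nitrite in the medium was reacted with 2,3-diaminonaphthalene (0.05 mg/mL in 0.62 M HCl) for 15 min in the dark, NaOH was added, and […] was read at 450 nm.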

[2] = target: T2, Toll-like receptor 4 (Mus musculus) (UniProt Q9QUK6); assay: (§1) Inhibition of TLR4 in LPS-stimulated mouse RAW264.7 cells assessed as reduction of TNFalpha production after 24 hrs by ELISA
T2 sequence (whole entry): T1 sequence (Q9QUK6 whole entry)
How it was run: (§2)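 RAW 264.7 cells (5×10^5/well, 6-well plates) were treated with or without LPS and then with compound for 24 h. Culture supernatant was harvested and clarified, and TNF-α was measured by ELISA.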

Toll-like receptor 4 [3] = target: T1, Toll-like receptor 4; assay: as §1; how it was run: as §2
[4] = target: T2, Toll-like receptor 4 (Mus musculus); assay: Inhibition of TLR4 in LPS-stimulated mouse BV2 cells assessed as reduction of NF-kappaB activation after 24 hrs by Dual-GLO luciferase assay; settings: BV-2
How it was run: (§3)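 BV-2 cells stably carrying an NF-κB dual-luciferase reporter were kept in DMEM/10% FBS with puromycin (3 μg/mL) and seeded at 1×10^4/well. After 24 h the medium was switched to Opti-MEM/0.5% FBS. Compound was added, followed by LPS 200 ng/mL for 24 h. Read-out was the Firefly/Renilla luciferase ratio (Dual-Glo).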

RAW264.7 = assay: Cytotoxicity against mouse RAW264.7 cells assessed as cell viability up to 10 uM after 24 hrs by WST-1 assay; settings: raw264.7, 24 h
How it was run: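 WST-1 viability assay: RAW 264.7 cells at 2×10^4 cells/well, cultured 24 h at 37°C, then moved to serum-free medium and treated with vehicle or compound (10 mM DMSO stocks) for 24 h. WST-1 reagent added for 30 min at 37°C; absorbance read at 490 nm.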

[5] = target: T2, Toll-like receptor 4 (Mus musculus); assay: (§4) Inhibition of TLR4 in LPS-stimulated mouse RAW264.7 cells assessed as reduction of IL1-beta production after 24 hrs by ELISA
How it was run: (§5)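 RAW 264.7 cells (5×10^5/well, 6-well plates) were treated with or without LPS and then with compound for 24 h. Cells were lysed and IL-1β was measured in the lysate by ELISA, normalized to total protein.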

Toll-like receptor 4 [6] = target: T1, Toll-like receptor 4; assay: as §4; how it was run: as §5
[7] = target: Toll-like receptor 1/2 (Mus musculus) (UniProt Q9QUN7+Q9EPQ1); assay: Inhibition of TLR1/TLR2 in Pam3CSK4-stimulated mouse RAW264.7 cells at 0.6 uM after 24 hrs
How it was run: (§6)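 RAW 264.7 cells were stimulated with the TLR-selective ligand named in the line, in the presence or absence of compound (0.6 μM). NO was then measured by the nitrite protocol: 7.5×10^4 cells/well, RPMI 1640, 24 h. 2,3-diaminonaphthalene was added, then NaOH, and […] read at 450 nm. Mean ±SD of 3 experiments, each run in triplicate.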

[8] = target: TLR7 and TLR8 (Mus musculus) (UniProt P58681+P58682); assay: Inhibition of TLR7/TLR8 in R848-stimulated mouse RAW264.7 cells at 0.6 uM after 24 hrs; how it was run: as §6
TLR7 and TLR8 (Mus musculus), sequence (P58681 whole entry, looked up): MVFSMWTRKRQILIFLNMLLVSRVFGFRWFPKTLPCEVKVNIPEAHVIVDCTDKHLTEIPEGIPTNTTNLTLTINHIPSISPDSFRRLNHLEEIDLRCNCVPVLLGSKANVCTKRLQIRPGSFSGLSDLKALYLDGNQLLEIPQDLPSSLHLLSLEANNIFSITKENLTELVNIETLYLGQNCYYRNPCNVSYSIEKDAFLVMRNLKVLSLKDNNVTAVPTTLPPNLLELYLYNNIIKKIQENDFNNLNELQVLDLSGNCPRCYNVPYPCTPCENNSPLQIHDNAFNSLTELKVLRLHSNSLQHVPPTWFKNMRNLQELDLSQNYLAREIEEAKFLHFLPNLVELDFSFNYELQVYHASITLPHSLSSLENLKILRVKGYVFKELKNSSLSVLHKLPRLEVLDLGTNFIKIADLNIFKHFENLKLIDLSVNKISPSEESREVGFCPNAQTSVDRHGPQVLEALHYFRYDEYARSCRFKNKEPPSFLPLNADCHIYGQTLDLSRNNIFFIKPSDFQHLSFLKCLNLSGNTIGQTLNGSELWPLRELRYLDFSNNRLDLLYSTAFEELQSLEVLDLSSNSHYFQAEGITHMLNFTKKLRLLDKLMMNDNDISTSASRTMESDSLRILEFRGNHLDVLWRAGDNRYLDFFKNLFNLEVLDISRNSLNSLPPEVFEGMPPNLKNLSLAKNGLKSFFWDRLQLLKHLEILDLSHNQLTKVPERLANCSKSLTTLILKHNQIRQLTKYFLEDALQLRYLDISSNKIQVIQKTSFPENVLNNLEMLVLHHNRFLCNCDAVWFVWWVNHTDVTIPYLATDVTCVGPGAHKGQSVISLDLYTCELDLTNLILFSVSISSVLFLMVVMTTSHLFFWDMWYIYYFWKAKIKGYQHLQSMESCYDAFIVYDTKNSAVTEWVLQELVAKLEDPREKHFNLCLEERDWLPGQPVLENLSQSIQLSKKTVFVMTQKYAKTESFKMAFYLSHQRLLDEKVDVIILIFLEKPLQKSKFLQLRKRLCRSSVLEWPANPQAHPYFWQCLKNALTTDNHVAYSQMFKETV
TLR7 and TLR8 (Mus musculus), sequence (P58682 whole entry, looked up): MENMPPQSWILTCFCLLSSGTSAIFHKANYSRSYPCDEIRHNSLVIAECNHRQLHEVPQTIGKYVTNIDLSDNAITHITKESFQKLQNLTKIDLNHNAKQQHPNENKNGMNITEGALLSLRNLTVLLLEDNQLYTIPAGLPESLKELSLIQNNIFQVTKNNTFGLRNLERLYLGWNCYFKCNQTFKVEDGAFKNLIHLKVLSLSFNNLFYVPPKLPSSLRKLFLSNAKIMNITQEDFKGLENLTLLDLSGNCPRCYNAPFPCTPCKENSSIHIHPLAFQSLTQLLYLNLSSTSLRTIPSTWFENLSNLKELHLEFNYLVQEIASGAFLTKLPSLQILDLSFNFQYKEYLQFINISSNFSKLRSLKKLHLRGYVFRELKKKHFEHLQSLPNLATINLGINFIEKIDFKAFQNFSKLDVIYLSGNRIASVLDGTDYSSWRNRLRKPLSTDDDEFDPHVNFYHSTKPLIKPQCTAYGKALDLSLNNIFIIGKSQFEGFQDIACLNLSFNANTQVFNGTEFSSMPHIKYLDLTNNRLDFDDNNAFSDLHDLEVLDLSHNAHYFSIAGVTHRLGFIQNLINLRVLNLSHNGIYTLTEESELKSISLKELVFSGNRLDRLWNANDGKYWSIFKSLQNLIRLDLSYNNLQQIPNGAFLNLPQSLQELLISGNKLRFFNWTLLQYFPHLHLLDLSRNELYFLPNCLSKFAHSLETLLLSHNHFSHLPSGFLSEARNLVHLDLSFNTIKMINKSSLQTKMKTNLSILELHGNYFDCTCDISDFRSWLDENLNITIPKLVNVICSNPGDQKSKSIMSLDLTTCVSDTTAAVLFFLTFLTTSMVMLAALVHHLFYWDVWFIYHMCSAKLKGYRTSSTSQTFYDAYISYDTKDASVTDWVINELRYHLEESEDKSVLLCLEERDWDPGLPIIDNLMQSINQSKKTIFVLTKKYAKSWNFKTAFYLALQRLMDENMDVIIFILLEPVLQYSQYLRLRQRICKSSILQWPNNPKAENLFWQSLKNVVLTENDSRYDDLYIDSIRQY

[9] = target: T3, Toll-like receptor 3 (Mus musculus) (UniProt Q99MB1); assay: Inhibition of TLR3 in poly(I:C)-stimulated mouse RAW264.7 cells at 0.6 uM after 24 hrs; how it was run: as §6
T3 sequence (whole entry): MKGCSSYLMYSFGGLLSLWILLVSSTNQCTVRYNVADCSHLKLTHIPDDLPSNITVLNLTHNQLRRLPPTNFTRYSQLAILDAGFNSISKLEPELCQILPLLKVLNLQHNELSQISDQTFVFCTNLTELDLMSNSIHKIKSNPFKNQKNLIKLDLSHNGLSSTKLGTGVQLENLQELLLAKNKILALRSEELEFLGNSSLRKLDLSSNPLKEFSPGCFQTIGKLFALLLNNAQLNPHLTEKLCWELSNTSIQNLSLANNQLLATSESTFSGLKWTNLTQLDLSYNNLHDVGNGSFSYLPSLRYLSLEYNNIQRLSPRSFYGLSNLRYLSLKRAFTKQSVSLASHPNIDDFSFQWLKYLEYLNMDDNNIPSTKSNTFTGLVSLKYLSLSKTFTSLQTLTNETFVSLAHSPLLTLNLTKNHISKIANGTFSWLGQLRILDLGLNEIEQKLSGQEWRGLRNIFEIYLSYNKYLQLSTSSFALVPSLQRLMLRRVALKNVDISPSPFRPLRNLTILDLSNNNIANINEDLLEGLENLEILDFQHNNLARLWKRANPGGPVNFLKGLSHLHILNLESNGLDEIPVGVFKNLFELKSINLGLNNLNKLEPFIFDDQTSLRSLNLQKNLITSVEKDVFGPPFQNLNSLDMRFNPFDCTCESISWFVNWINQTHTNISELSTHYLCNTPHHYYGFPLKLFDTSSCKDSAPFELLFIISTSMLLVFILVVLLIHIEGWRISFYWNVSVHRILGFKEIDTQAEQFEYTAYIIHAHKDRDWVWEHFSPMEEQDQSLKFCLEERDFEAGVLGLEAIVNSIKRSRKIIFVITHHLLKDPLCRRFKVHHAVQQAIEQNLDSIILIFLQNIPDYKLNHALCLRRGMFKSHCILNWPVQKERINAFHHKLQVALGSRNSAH

TLR2/TLR6 (Mus musculus) = TLR2/TLR6 (Mus musculus) (UniProt Q9QUN7+Q9EPW9); assay: Inhibition of TLR2/TLR6 in FSL1-stimulated mouse RAW264.7 cells at 0.6 uM after 24 hrs; how it was run: as §6
[10] = target: T2, Toll-like receptor 4 (Mus musculus); assay: Inhibition of TLR4 in LPS-stimulated mouse RAW264.7 cells assessed as reduction of TNFalpha production at 3 to 10 uM after 24 hrs by ELISA; how it was run: as §2
[11] = target: T2, Toll-like receptor 4 (Mus musculus); assay: Inhibition of TLR4 in LPS-stimulated mouse BV2 cells assessed as reduction of NF-kappaB activation up to 10 uM after 24 hrs by Dual-GLO luciferase assay; settings: BV-2; how it was run: as §3
[12] = target: T2, Toll-like receptor 4 (Mus musculus); assay: Inhibition of TLR4 in LPS-stimulated mouse RAW264.7 cells assessed as reduction of IL1-beta production at 3 to 10 uM after 24 hrs by ELISA; how it was run: as §5

Structure (SMILES) | IC50 (Toll-like receptor 4 [1]) [nM] | further results
COC(=O)C(=Cc1cccc([N+](=O)[O-])c1)C(=O)OC | 2130 | 
COC(=O)C(=Cc1ccccc1)C(=O)OC | 820 | 
COC(=O)C(=Cc1ccccc1Cl)C(=O)OC | 820 | 
O=C(O)C(=Cc1ccccc1[N+](=O)[O-])C(=O)O | 520 | 
COC(=O)C(=Cc1ccc(F)cc1)C(=O)OC | 710 | 
COC(=O)C(=Cc1ccc(OC)cc1OC)C(=O)OC | 820 | 
O=C(O)C(=Cc1ccccc1F)C(=O)O | 410 | 
COC(=O)C(=Cc1ccc([N+](=O)[O-])cc1)C(=O)OC | 820 | 
COC(=O)C(Cc1ccccc1[N+](=O)[O-])C(=O)OC | > 100000 | inhibition [10]: inactive; inhibition [11]: inactive; inhibition [12]: inactive
COC(=O)/C=C/c1ccccc1[N+](=O)[O-] | 4530 | 
COC(=O)C(=Cc1ccc(N(C)C)cc1)C(=O)OC | 3110 | 
COC(=O)C(=Cc1ccc(F)cc1F)C(=O)OC | 420 | 
COC(=O)C(=Cc1cccc(F)c1)C(=O)OC | 2530 | 
COc1ccc(C=C(C(=O)O)C(=O)O)cc1 | 1440 | 
COC(=O)C(=CC1CCCCC1)C(=O)OC | 78200 | 
O=C(O)C(=Cc1ccccc1)C(=O)O | 930 | 

Further lines, with some results ahead:

IC50 (Toll-like receptor 4 [1]) [nM] | Structure (SMILES) | further results
1540 | COC(=O)C(=Cc1ccc(Cl)cc1)C(=O)OC | 
310 | COC(=O)C(=Cc1ccccc1[N+](=O)[O-])C(=O)OC | inhibition [2]: Dose-dependent effect; IC50 (Toll-like receptor 4 [3]): 1540 nM; IC50 [4]: 5920 nM; inhibition [4]: Dose-dependent effect; Activity (RAW264.7): Non-toxic; inhibition [5]: Dose-dependent effect; IC50 (Toll-like receptor 4 [6]): 420 nM; inhibition [7]: inactive; inhibition [8]: inactive; inhibition [9]: inactive; inhibition (TLR2/TLR6 (Mus musculus)): Active
330 | COC(=O)C(=Cc1ccccc1F)C(=O)OC | 
3720 | COC(=O)C(=Cc1cccc(OC)c1)C(=O)OC | 
1330 | COC(=O)C(=Cc1ccc(C(=O)OC)cc1)C(=O)OC | 
1240 | COC(=O)C(=Cc1ccc(OC)cc1)C(=O)OC | 
740 | COC(=O)C(=Cc1ccccc1OC)C(=O)OC | 
6000 | COc1cc(/C=C/C(=O)CC(=O)/C=C/c2ccc(O)c(OC)c2)ccc1O [CURCUMIN] | 
